# In ChEMBL document CHEMBL4130549, “Synthesis and bioactivities study of new antibacterial peptide mimics: The dialkyl cationic amphiphiles” (Eur J Med Chem, 2018):
# Calls of active or inactive are those of the source. The calls are words filed in the database; no cut-off is given here.
# Key:
# [1] = tested on: Klebsiella pneumoniae; assay: Antibacterial activity against carbapenemase-producing Klebsiella pneumoniae isolate K6 after 16 to 20 hrs by broth microdilution method; format: functional
# Summary of the method: (§1)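 Broth microdilution per CLSI in cation-adjusted Mueller-Hinton broth; 4-6 h cultures (~10⁸ CFU/mL) diluted to ~10⁶ CFU/mL and mixed 1:1 with twofold dilutions of water-dissolved compound (256 to 0.5 µg/mL). Incubated 16-20 h at 37 °C; MIC read visually. Each concentration run in duplicate, whole experiment repeated at least twice. MRSA, KPC and NDM-1 strains were clinical isolates.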
# [2] = tested on: Klebsiella pneumoniae; assay: Antibacterial activity against carbapenemase-producing Klebsiella pneumoniae isolate K1 after 16 to 20 hrs by broth microdilution method; format: functional; summary of the method: as §1
# [3] = tested on: Enterobacteriaceae; assay: Antibacterial activity against NDM-1-producing Enterobacteriaceae isolate N1 after 16 to 20 hrs by broth microdilution method; format: functional; summary of the method: as §1
# [4] = tested on: Staphylococcus aureus; assay: Antibacterial activity against Staphylococcus aureus ATCC 29213 after 16 to 20 hrs by broth microdilution method; format: functional
# Summary of the method: (§2)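 CLSI broth microdilution in cation-adjusted Mueller-Hinton broth. A 4-6 h culture was diluted to about 10⁶ CFU/mL and mixed 1:1 with twofold compound dilutions (256–0.5 µg/mL before mixing) prepared from aqueous stocks. Plates were incubated at 37 °C for 16-20 h. Each concentration was tested in duplicate, and the experiment was repeated at least twice.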
# [5] = tested on: Enterobacteriaceae; assay: Antibacterial activity against NDM-1-producing Enterobacteriaceae isolate N6 after 16 to 20 hrs by broth microdilution method; format: functional; summary of the method: as §1
# [6] = tested on: Staphylococcus aureus; assay: Antibacterial activity against methicillin-resistant Staphylococcus aureus isolate M10 after 16 to 20 hrs by broth microdilution method; format: functional; summary of the method: as §2
# [7] = tested on: Staphylococcus aureus; assay: Induction of inner membrane permeabilization in Staphylococcus aureus ATCC 29213 at 20 ug/ml measured every 2 mins for 12 mins by propidium iodide staining based fluorescence assay; format: functional, organism-based
# Summary of the method: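 Mid-log cells (~10^8 CFU/mL) pre-incubated with propidium iodide (10 µM, 50 µL), 30 min for S. aureus and 40 min for E. coli. Fluorescence (ex 535/em 617 nm) read for 8 min, then compound added to 20 µg/mL final and monitored every 2 min for 12 min. Water-treated control.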
# [8] = tested on: Enterobacteriaceae; assay: Antibacterial activity against NDM-1-producing Enterobacteriaceae isolate N5 after 16 to 20 hrs by broth microdilution method; format: functional; summary of the method: as §1
# [9] = tested on: Staphylococcus aureus; assay: Antibacterial activity against methicillin-resistant Staphylococcus aureus after 16 to 20 hrs by broth microdilution method; format: functional; summary of the method: as §2
# [10] = tested on: Staphylococcus aureus; assay: Antibacterial activity against methicillin-resistant Staphylococcus aureus isolate M1 after 16 to 20 hrs by broth microdilution method; format: functional; summary of the method: as §2
# [11] = tested on: Klebsiella pneumoniae; assay: Antibacterial activity against carbapenemase-producing Klebsiella pneumoniae isolate K4 after 16 to 20 hrs by broth microdilution method; format: functional; summary of the method: as §1
# [12] = tested on: Staphylococcus aureus; assay: Ratio of MBC for methicillin-resistant Staphylococcus aureus in presence of 50% plasma to MBC for methicillin-resistant Staphylococcus aureus; format: functional
# Summary of the method: (§3)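 MRSA at 10⁵ CFU/mL in 50% Mueller-Hinton broth plus 50% sheep serum, plasma or defibrinated whole blood. Serum and plasma were separated by centrifugation at 3,500 rpm for 10 min. Aqueous compound dilutions (512–4 µg/mL before mixing) were combined 1:3 with the suspension and incubated 20-24 h at 37 °C. Wells were plated on Mueller-Hinton agar for a further 20-24 h; MBC was taken as no colonies.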
# [13] = tested on: Enterobacteriaceae; assay: Antibacterial activity against NDM-1-producing Enterobacteriaceae isolate N4 after 16 to 20 hrs by broth microdilution method; format: functional; summary of the method: as §1
# [14] = tested on: Staphylococcus aureus; assay: Bactericidal activity against Staphylococcus aureus after 20 to 24 hrs using compounds preincubated with 50% plasma for 3 to 6 hrs by broth microdilution method
# [15] = tested on: Staphylococcus aureus; assay: Bactericidal activity against methicillin-resistant Staphylococcus aureus after 20 to 24 hrs in presence of 50% serum by broth microdilution method; format: functional, organism-based; summary of the method: as §3
# [16] = tested on: Enterobacteriaceae; assay: Antibacterial activity against NDM-1-producing Enterobacteriaceae isolate N2 after 16 to 20 hrs by broth microdilution method; format: functional; summary of the method: as §1
# [17] = tested on: Staphylococcus aureus; assay: Antibacterial activity against methicillin-resistant Staphylococcus aureus isolate M4 after 16 to 20 hrs by broth microdilution method; format: functional; summary of the method: as §2
# [18] = tested on: Staphylococcus aureus; assay: Antibacterial activity against methicillin-resistant Staphylococcus aureus isolate M8 after 16 to 20 hrs by broth microdilution method; format: functional; summary of the method: as §2
# [19] = tested on: Klebsiella pneumoniae; assay: Antibacterial activity against carbapenemase-producing Klebsiella pneumoniae isolate K2 after 16 to 20 hrs by broth microdilution method; format: functional; summary of the method: as §1
# [20] = tested on: Enterococcus faecalis; assay: Antibacterial activity against Enterococcus faecalis after 16 to 20 hrs by broth microdilution method; format: functional; summary of the method: as §1
# [21] = tested on: Salmonella enterica; assay: Antibacterial activity against Salmonella enterica after 16 to 20 hrs by broth microdilution method; format: functional; summary of the method: as §1
# [22] = tested on: Staphylococcus aureus; assay: Antibiofilm activity against Staphylococcus aureus ATCC 29213 assessed as bacterial cell viability in biofilm at 2 ug/ml after 24 hrs (reference value: 21.9 log10CFU/ml); format: functional
# Summary of the method: (§4)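 Mid-log cells at ~10⁵ CFU/mL grown stationary in 96-well plates (S. aureus in MHB for 24 h; E. coli in M9 with 0.02% casamino acids and 0.5% glycerol for 72 h). After washing, biofilms exposed 24 h at 37 °C to 2-128 µg/mL; detached with trypsin-EDTA, serially plated, viability given as log10 CFU/well against an untreated control.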
# [23] = tested on: Staphylococcus aureus; assay: Antibiofilm activity against Staphylococcus aureus ATCC 29213 assessed as bacterial cell viability in biofilm at 128 ug/ml after 24 hrs (reference value: 21.9 log10CFU/ml); format: functional; summary of the method: as §4
# [24] = tested on: Escherichia coli; assay: Antibiofilm activity against Escherichia coli ATCC 25922 after 24 hrs by crystal violet staining method; format: functional
# Summary of the method: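 MBIC: twofold dilutions in MHB inoculated with 1:1000-diluted exponential-phase culture (10⁸ CFU/mL), 24 h at 37 °C. Wells rinsed, stained 10 min with 0.1% crystal violet, dye dissolved in ethanol, OD540 read; MBIC80 taken from dose–response versus untreated wells.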
# [25] = tested on: HeLa; assay: Cytotoxicity against human HeLa cells at 1 to 2 times MIC after 24 hrs by calcein AM/propidium iodide staining based fluorescence microscopic method; format: cell-based
# Summary of the method: (§5)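 HeLa cells kept in DMEM with 10% FBS at 37 °C and 5% CO2, seeded in 12-well plates and left to adhere overnight. Cells then exposed 24 h to 1, 2, 4, 8 and 16 µg/mL, with 0.1% Triton X-100 as positive control and untreated wells as negative control. Cells washed with PBS, imaged for morphology, and stained 15 min at 37 °C with 2 µM calcein AM plus 4.5 µM PI for live/dead fluorescence.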
# [26] = tested on: Escherichia coli; assay: Antibiofilm activity against Escherichia coli ATCC 25922 at 8 to 128 ug/ml after 72 hrs by crystal violet staining based assay; format: functional, organism-based
# Summary of the method: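 Biofilms grown in 24-well plates for about 72 h at 37 °C, treated, stained with 1.0% crystal violet, rinsed, dried, dye taken up in 95% ethanol for 1 h at room temperature, then photographed.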
# [27] = tested on: HeLa; assay: Cytotoxicity against human HeLa cells assessed as altered morphology at 1 to 2 times MIC after 24 hrs by optical microscopic method; format: cell-based; summary of the method: as §5
Compound,MIC [1],MIC [2],MIC [3],MIC [4],MIC [5],MIC [6],Activity [7],MIC [8],MIC [9],MIC [10],MIC [11],Ratio [12],MIC [13],MBC [14],Activity [15],MIC [16],MIC [17],MIC [18],MIC [19],MIC [20],also measured
CCCCCCCCN(CCCCCCCC)C(=O)[C@@H](N)CCCN=C(N)N.Cl.Cl.Cl,8 mg/L,8 mg/L,8 mg/L,1 mg/L,4 mg/L,0.5 mg/L,Active,4 mg/L,0.5 mg/L,1 mg/L,4 mg/L,2 - 4,8 mg/L,16 mg/L,Active,8 mg/L,1 mg/L,1 mg/L,4 mg/L,2 mg/L,MIC [21]: 8 mg/L
CCCCCCCCN(CCCCCCCC)C(=O)[C@@H](N)CCCCN.Cl.Cl,2 mg/L,2 mg/L,8 mg/L,2 mg/L,4 mg/L,0.5 mg/L,Active,4 mg/L,0.5 mg/L,1 mg/L,2 mg/L,2 - 4,8 mg/L,16 mg/L,Active,8 mg/L,1 mg/L,1 mg/L,2 mg/L,2 mg/L,MIC [21]: 4 mg/L
CCCCCCCCCCN(CCCCCCCCCC)C(=O)[C@@H](N)CCCN=C(N)N.Cl.Cl.Cl,4 mg/L,4 mg/L,4 mg/L,2 mg/L,4 mg/L,2 mg/L,Active,4 mg/L,2 mg/L,2 mg/L,4 mg/L,2 - 4,4 mg/L,16 mg/L,Active,4 mg/L,2 mg/L,2 mg/L,4 mg/L,2 mg/L,MIC [21]: 4 mg/L
CCCCCCCCCN(CCCCCCCCC)C(=O)[C@@H](N)CCCCN.Cl.Cl,2 mg/L,2 mg/L,2 mg/L,1 mg/L,2 mg/L,0.5 mg/L,Active,2 mg/L,0.5 mg/L,1 mg/L,2 mg/L,2 - 4,2 mg/L,16 mg/L,Active,2 mg/L,2 mg/L,1 mg/L,2 mg/L,1 mg/L,Activity [22]: 19.9 log10CFU; Activity [23]: 7.6 log10CFU; MBIC80 [24]: 53.9 µg/mL; MBIC90 [24]: 73.6 µg/mL; Activity [25]: Non-Toxic; Activity [26]: Active; Activity [27]: Non-Toxic; MIC [21]: 2 mg/L
CCCCCCCCCN(CCCCCCCCC)C(=O)[C@@H](N)CCCN=C(N)N.Cl.Cl.Cl,4 mg/L,4 mg/L,4 mg/L,1 mg/L,4 mg/L,2 mg/L,Active,4 mg/L,2 mg/L,2 mg/L,2 mg/L,2 - 4,4 mg/L,16 mg/L,Active,4 mg/L,1 mg/L,2 mg/L,4 mg/L,2 mg/L,Activity [25]: Non-Toxic; Activity [27]: Non-Toxic; MIC [21]: 4 mg/L
CCCCCCCCCCN(CCCCCCCCCC)C(=O)[C@@H](N)CCCCN.Cl.Cl,4 mg/L,4 mg/L,4 mg/L,4 mg/L,4 mg/L,1 mg/L,Active,4 mg/L,1 mg/L,1 mg/L,4 mg/L,2 - 4,4 mg/L,16 mg/L,Active,4 mg/L,2 mg/L,1 mg/L,4 mg/L,2 mg/L,MIC [21]: 2 mg/L
